Measured values: ChEMBL document CHEMBL4049408, “Exploration of 2-((Pyridin-4-ylmethyl)amino)nicotinamide Derivatives as Potent Reversal Agents against P-Glycoprotein-Mediated Multidrug Resistance” (J Med Chem, 2017)
Calls of active or inactive are those of the source. The rule behind the calls is not given here.

Experiments:
[1] = molecular target: T1, ATP-dependent translocase ABCB1 (Homo sapiens, UniProt P08183); assay: Inhibition of ABCB1 in human K562/A02 cells assessed as increase in intracellular Rh123 accumulation at 5 uM up to 90 mins by flow cytometry; format: cell-based; conditions: 1.5 h
How it was run: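 K562/A02 cells treated with 5.0 µM modulator; Rh123-associated mean fluorescence intensity read by flow cytometry at 5, 10, 25, 30, 60 and 90 min. Untreated cells as negative control. Mean ± SD of three experiments.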

[2] = molecular target: T1, ATP-dependent translocase ABCB1; assay: Substrate activity at ABCB1 ATPase in human ABCB1 membrane fraction assessed as increase in ATPase activity at 0.5 uM preincubated with compound followed by addition of MgATP measured after 1 hr by luciferase reporter gene assay relative to control; format: cell membranes
[3] = molecular target: T1, ATP-dependent translocase ABCB1; assay: Substrate activity at ABCB1 ATPase in human ABCB1 membrane fraction assessed as increase in ATPase activity at 5 uM preincubated with compound followed by addition of MgATP measured after 1 hr by luciferase reporter gene assay relative to control; format: cell membranes
[4] = molecular target: T1, ATP-dependent translocase ABCB1; assay: (§1) Inhibition of ABCB1 in human K562/A02 cells assessed as potentiation of adriamycin-mediated cytotoxicity by measuring reduction in ADR IC50 at 5 uM preincubated for 24 hrs followed by compound washout and subsequent addition of adriamycin measured after 48 hrs by MTT assay relative to control; format: cell-based
How it was run: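 K562/A02 cells incubated with modulator at 5.0 µM, then washed out. Reversal fold = IC50 without inhibitor / IC50 with inhibitor. Mean ± SD of three independent tests.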

[5] = test system: K562/A02; assay: Cytotoxicity against human K562/A02 cells overexpressing P-gp after 48 hrs by MTT assay; format: functional, cell-based; conditions: K562/A02, 48 h
How it was run: (§2)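 MTT viability in parental K562 and P-gp-overexpressing K562/A02 cells. Compound alone at a concentration series gives the IC50. Mean ± SD of three independent tests.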

[6] = molecular target: T1, ATP-dependent translocase ABCB1; assay: as §1, with “washout for 24 hrs” for “washout”; format: cell-based
How it was run: (§3)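 K562/A02 cells incubated with modulator at 5.0 µM, then washed out. Adriamycin IC50 determined at 0, 6, 12 or 24 h after removal, with an unwashed comparison. Reversal fold = IC50 without inhibitor / IC50 with inhibitor. Mean ± SD of three independent tests.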

[7] = molecular target: T1, ATP-dependent translocase ABCB1; assay: Inhibition of ABCB1 in human K562/A02 cells assessed as potentiation of adriamycin-mediated cytotoxicity by measuring reduction in ADR IC50 at 5 uM after 48 hrs by MTT assay relative to control; format: cell-based
How it was run: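 K562/A02 cells exposed to a series of adriamycin concentrations with modulator at 5.0 µM; 0.1% DMSO as solvent control. IC50 read by MTT. Reversal fold = IC50 without inhibitor / IC50 with inhibitor. Mean ± SD of three independent tests.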

[8] = molecular target: T1, ATP-dependent translocase ABCB1; assay: as §1, with “washout for 12 hrs” for “washout”; format: cell-based; how it was run: as §3
[9] = molecular target: T1, ATP-dependent translocase ABCB1; assay: as §1, with “washout for 6 hrs” for “washout”; format: cell-based; how it was run: as §3
[10] = test system: K562; assay: Cytotoxicity against human K562 cells after 48 hrs by MTT assay; format: functional, cell-based; conditions: K562, 48 h; how it was run: as §2
[11] = molecular target: T1, ATP-dependent translocase ABCB1; assay: Inhibition of ABCB1 in human K562/A02 cells assessed as increase in intracellular adriamycin accumulation at 1 uM after 2.5 hrs by spectrofluorimetric analysis; format: cell-based
How it was run: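 Intracellular adriamycin measured by its autofluorescence using spectrofluorometry after 2.5 h accumulation in K562/A02 cells. Modulator tested at concentrations up to 5.0 µM; parental K562 and untreated K562/A02 cells as comparators. Mean ± SD of three experiments.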

[12] = test system: K562/A02; assay: Potentiation of cyclophosphamide-mediated cytotoxicity against human K562/A02 cells at 5 uM after 48 hrs by MTT assay; format: functional, cell-based
How it was run: (§4)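 K562/A02 cells given daunorubicin, paclitaxel, vinblastine (P-gp substrates) or cyclophosphamide (non-substrate), each with modulator at 5.0 µM; cytotoxicity then measured. Mean ± SD of three independent tests.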

[13] = Selectivity index, ratio of IC50 for human GES-1 cells to EC50 for inhibition of ABCB1 in human K562/A02 cells assessed as potentiation of adriamycin-induced cytotoxicity by measuring compound concentration required for reduction of ADR IC50
How it was run: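 SI = IC50 in GES-1 cells divided by EC50 for reversal of adriamycin resistance in K562/A02 cells.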

[14] = molecular target: T1, ATP-dependent translocase ABCB1; assay: Inhibition of ABCB1 ATPase in human ABCB1 membrane fraction assessed as decrease in ATPase activity at 0.5 uM preincubated with compound followed by addition of MgATP measured after 1 hr by luciferase reporter gene assay relative to control; format: cell membranes
[15] = molecular target: T1, ATP-dependent translocase ABCB1; assay: Inhibition of ABCB1 in human K562/A02 cells assessed as potentiation of vinblastine-mediated cytotoxicity at 5 uM after 48 hrs by MTT assay; format: cell-based; how it was run: as §4
[16] = test system: K562/A02; assay: Cytotoxicity against human K562/A02 cells assessed as cell survival at 5 uM after 48 hrs by MTT assay relative to control; format: cell-based; conditions: k562/a02, 48 h, 5 µM
How it was run: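 MTT viability assay in P-gp-overexpressing, ADM-resistant K562/A02 cells, alongside parental K562. […] Values are mean ± SD of three independent tests.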

[17] = Inhibition of CYP3A4 in rat liver microsomes assessed as 6beta-hydroxytestosterone formation at 40 uM using testosterone as substrate by reverse-phase HPLC analysis; format: ADME
[18] = test system: K562/A02; assay: Effect on ABCB1 level in human K562/A02 cells at 0.1 to 5 uM after 72 hrs by Western blot analysis; format: functional, cell-based
How it was run: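 K562/A02 cells exposed to 0.1, 1.0 or 5.0 µmol/L compound for 72 h. ABCB1 detected by western blot; band intensity expressed as a ratio to β-tubulin.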

[19] = test system: GES1; assay: Cytotoxicity against human GES-1 cells after 48 hrs by MTT assay; format: cell-based; conditions: GES1, 48 h
How it was run: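 Survival of GES-1 cells measured across a range of compound concentrations to give the IC50. Mean ± SD of three independent tests.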

[20] = molecular target: T1, ATP-dependent translocase ABCB1; assay: Inhibition of ABCB1 in human K562/A02 cells assessed as potentiation of paclitaxel-mediated cytotoxicity at 5 uM after 48 hrs by MTT assay; format: cell-based; how it was run: as §4
[21] = molecular target: T1, ATP-dependent translocase ABCB1; assay: Inhibition of ABCB1 in human K562/A02 cells assessed as potentiation of daunorubicin-mediated cytotoxicity at 5 uM after 48 hrs by MTT assay; format: cell-based; how it was run: as §4

T1 sequence (P08183 whole entry): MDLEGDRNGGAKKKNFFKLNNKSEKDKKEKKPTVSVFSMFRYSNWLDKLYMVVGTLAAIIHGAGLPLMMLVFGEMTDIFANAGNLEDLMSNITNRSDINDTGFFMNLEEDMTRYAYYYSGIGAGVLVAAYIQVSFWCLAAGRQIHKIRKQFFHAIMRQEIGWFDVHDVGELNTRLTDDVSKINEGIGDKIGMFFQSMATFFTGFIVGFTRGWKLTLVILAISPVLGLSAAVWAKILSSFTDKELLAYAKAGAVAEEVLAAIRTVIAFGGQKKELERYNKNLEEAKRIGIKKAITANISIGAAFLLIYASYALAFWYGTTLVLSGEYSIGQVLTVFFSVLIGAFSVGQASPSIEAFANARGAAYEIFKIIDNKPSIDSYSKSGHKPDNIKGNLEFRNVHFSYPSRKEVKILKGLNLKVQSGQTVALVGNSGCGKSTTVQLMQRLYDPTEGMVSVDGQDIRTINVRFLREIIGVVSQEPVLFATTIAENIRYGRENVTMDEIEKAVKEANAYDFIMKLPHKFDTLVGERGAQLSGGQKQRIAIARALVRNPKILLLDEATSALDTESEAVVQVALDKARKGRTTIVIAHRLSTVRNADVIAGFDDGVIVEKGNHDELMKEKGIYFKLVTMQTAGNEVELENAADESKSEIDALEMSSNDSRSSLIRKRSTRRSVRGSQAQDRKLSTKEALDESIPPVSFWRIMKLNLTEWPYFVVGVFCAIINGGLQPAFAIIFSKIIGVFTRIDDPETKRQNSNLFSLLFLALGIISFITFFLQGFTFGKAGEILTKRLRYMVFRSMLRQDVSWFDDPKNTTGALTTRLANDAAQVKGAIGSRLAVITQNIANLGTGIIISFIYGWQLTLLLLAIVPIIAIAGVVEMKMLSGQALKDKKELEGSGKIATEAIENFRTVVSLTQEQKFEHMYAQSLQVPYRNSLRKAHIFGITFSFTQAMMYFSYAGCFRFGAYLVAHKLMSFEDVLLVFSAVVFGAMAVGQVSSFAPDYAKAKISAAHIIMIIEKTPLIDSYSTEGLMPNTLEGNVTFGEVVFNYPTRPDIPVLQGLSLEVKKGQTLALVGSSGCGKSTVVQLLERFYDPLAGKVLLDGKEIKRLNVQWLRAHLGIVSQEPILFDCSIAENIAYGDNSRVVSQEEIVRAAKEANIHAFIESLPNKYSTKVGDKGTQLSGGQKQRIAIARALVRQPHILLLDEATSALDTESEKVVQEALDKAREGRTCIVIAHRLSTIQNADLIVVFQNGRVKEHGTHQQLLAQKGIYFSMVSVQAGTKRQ

inhibition (INH) [1] | inhibition (INH) [11] | SMILES | fold change (FC) [4] | IC50 [5] [µM] | fold change (FC) [6] | fold change (FC) [8] | fold change (FC) [9] | IC50 [10] [µM] | other results
Active | Active | N#CC1(c2ccc(NC(=O)c3cccnc3NCc3ccncc3)cc2)CCCC1 [RIVOCERANIB] | 7.35 | 19.8 to 20.8 | 2.46 | 3.97 | 6.12 | 14.9 to 15.9 | fold change (FC) [2]: 1.41; fold change (FC) [3]: 2.68; fold change (FC) [7]: 8.63 to 8.71
Active | Active | COc1cc2c(cc1OC)CN(CCc1ccc(NC(=O)c3cccnc3NCc3ccncc3)cc1)CC2 | 27.98 | 74.9 | 7.84 | 14.54 | 20.03 | 55.4 | Activity [12]: inactive; Ratio IC50/EC50 [13]: >836.1; inhibition (INH) [14]: Active; inhibition (INH) [15]: Active; Activity [16]: Non-Toxic; inhibition (INH) [17]: Not Active; Activity [18]: inactive; IC50 [19]: > 100 µM; inhibition (INH) [20]: Active; inhibition (INH) [21]: Active
